Ecoli rRNA inh – inhibitors of bacterial rRNA selective over humanized ribosomes; E. coli WT GFP vs humanized-ribosome RFP mutants, fluorescence, 24 h; active compounds read low; DMSO median 0, no signal -100; GFP signal change (wild-type ribosome), % (concentration not given with the values); 350,000 compounds, 1.6% hits;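 active = significant combined selectivity score with lowered wild-type GFP, culture density cut under 30%, mutant RFP and density less affected; inactive = any of these conditions unmet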
ERAP1 inh – ERAP1 (human) enzyme inhibition. AID 652197. inhibition, % at 10.7 µM. 340,000 compounds, 0.15% hits. recombinant ERAP1, Leu-AMC fluorescence, 60 min;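 active = mean replicate inhibition of at least 30%, or all replicates individually reaching that 30% level; inactive = mean below 30% and not every replicate reaching it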;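 also: 0% = neutral control wells and 100% = L-leucinethiol positive control wells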
MLL AF4-AF9 inh – MLL-AF4/AF9 protein interaction inhibition; P42568; 350,000 compounds, 0.47% hits; AlphaScreen, biotin-AF4 peptide binding to FLAG-AF9; inhibition, % at 10 µM;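 active = every replicate reaching a set inhibition limit, whatever the replicate mean, cut at about 25% in these data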;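 also: 0% = plate neutral control median and 100% = total signal loss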
Target sequence (P42568 whole entry, looked up): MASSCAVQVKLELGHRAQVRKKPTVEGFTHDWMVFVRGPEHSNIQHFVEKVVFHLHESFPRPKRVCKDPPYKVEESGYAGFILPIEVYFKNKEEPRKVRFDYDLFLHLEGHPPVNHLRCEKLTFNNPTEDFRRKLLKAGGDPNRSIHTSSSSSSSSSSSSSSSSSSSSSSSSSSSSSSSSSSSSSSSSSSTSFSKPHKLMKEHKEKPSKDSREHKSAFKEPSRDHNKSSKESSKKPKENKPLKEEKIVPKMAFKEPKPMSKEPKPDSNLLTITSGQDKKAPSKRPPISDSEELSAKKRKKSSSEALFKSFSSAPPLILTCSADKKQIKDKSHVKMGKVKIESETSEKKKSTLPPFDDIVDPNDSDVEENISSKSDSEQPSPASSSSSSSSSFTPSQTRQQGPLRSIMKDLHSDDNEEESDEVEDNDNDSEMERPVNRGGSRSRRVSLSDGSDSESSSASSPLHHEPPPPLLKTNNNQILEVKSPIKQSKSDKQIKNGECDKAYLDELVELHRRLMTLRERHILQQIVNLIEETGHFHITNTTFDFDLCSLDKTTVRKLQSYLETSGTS
E-sel inducer – E-selectin induction on HUVECs; activation, % at 7.58 µM; P16581; 260,000 compounds, 0.37% hits; AID 686992; HUVEC E-selectin immunofluorescence imaging; normalized: neutral wells 0, TNF-alpha wells 100;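 active = mean E-selectin-positive cell signal at least 10% of the positive control, reached in at least 60% of replicates, without over 20% cell loss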
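Read-out basis: % PE-positive cells; Test system: HUVEC primary endothelial cells; Technique: immunofluorescence imaging; Dosing: single-point compound dose.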
S100A4 MyoIIA – S100A4-myosin IIA interaction inhibition. P26447. S100A4/TAMRA-MyoIIA peptide fluorescence polarization. inhibition, % at 10.7 µM. 360,000 compounds, 0.14% hits;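 active = mean inhibition of at least 70% across replicates, with every replicate also reaching that level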
Target sequence (P26447 whole entry, looked up): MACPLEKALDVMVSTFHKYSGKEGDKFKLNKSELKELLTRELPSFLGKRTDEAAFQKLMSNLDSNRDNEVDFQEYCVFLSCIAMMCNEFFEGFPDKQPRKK
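Test system: S100A4 monomer protein; Medium: HEPES pH 7.2 with CaCl2, KCl, NaCl, DTT, Triton; Probe or stimulus: TAMRA-labelled myosin IIA heavy-chain peptide probe, 5 nM; Doses: one dose per compound; Times: polarization read 5 min after assay mix addition, stable 5–60 min; Benchmarks: neutral control DMSO, positive control TFP.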
SIRT5 inh – inhibitors of human sirtuin-5 desuccinylase; Q9NXA8; Purified SirT5, succinyl-peptide AMC, trypsin-coupled fluorescence; inhibition, % at 15 µM; 330,000 compounds, 1.1% hits; in the data active = inhibition above about 15%
An asterisk follows results filed as active; / = not tested or not shown; + = active, no number. Rows were chosen to be rich in hits. Some 3.4% of all compounds tested hit in one or more screens of this group.

SMILES | Ecoli rRNA inh | ERAP1 inh | MLL AF4-AF9 inh | E-sel inducer | S100A4 MyoIIA | SIRT5 inh
CC(CN1CCCCC1)OC(=O)c1ccco1 (centres undefined) | 7 | -4 | 0 | 39* | 15 | 1
CCCc1[nH]n(-c2nc3ccccc3s2)c(=O)c1C=NCCCOC | -4 | / | -4 | 0 | -2 | 3
C[C@@H]1CN([C@H](C)CO)C(=O)Cc2cc(NC(=O)CCN3CCOCC3)ccc2O[C@H]1CN(C)S(C)(=O)=O | 2 | 2 | -1 | 332* | -2 | 0
Cc1ccc(C2=C(O)c3ccccc3C(=O)C2=O)cc1 | -9 | 5 | -1 | 1 | -8 | -7
O=C(Nc1ccc(S(=O)(=O)N2CCCCC2)cc1)C1CC(=O)N(Cc2ccccc2)C1 (centres undefined) | -1 | -1 | -38 | 0 | + | -1
O=C(C1CCCC1)N1C[C@H]2[C@@H](c3ccccc31)[C@H](CO)N2C(=O)Nc1cccc(F)c1 | -2 | 1 | 0 | 0 | -2 | 1
CCC(=O)N1CCN(c2ccc(NC(=O)c3ccc([N+](=O)[O-])o3)cc2Cl)CC1 | -3 | -5 | 5 | -3 | -6 | 1
COc1ccc(CN2C(=O)NC3(CCOc4ccccc43)C2=O)cc1F (centres undefined) | / | -7 | 2 | 3 | 12 | -5
CC(C)C(=O)Nc1ccc2c(c1)C(=O)N(C)[C@H]1CC[C@H](CC(=O)NCc3ccccc3)O[C@H]1CO2 | 3 | 0 | -13 | 0 | -14 | -1
O=C(CSc1ccc(-c2cccs2)nn1)Nc1ccccc1 | -1 | -3 | 0 | 0 | 5 | -1
Cc1c(C(=O)N2CCOCC2)c(S(=O)(=O)Nc2ccc(F)cc2)c(C)n1C | 9 | 1 | -5 | / | -40 | 3
CN(C)C(=O)c1cccc(-c2ccc(C3[C@H]4CNC[C@@H]3N4C(=O)Nc3cc(F)ccc3F)cc2)c1 (some centres undefined) | 8 | -2 | -5 | 0 | -6 | 6
CNC(=O)c1ccc(Nc2nnc(-c3ccc(C(N)=O)cc3)c3ccccc23)cc1 | 6 | 1 | -5 | 0 | 3 | -4
COc1ccc(CN(C)C[C@@H]2Oc3ccc(NS(=O)(=O)c4c(C)noc4C)cc3CC(=O)N([C@@H](C)CO)C[C@@H]2C)cc1 | -3 | -10 | -2 | 0 | 2 | 24*
CCOCCCNC(=O)C(c1ccc(Cl)cc1)N(Cc1cccs1)C(=O)c1ccccn1 (centres undefined) | -23* | -5 | -3 | / | -2 | 18*
O=C(N/N=C/c1cccc([N+](=O)[O-])c1O)C(O)(c1ccccc1)c1ccccc1 | -18* | / | 7 | 0 | -10 | 2
Cc1ccc(S(=O)(=O)N2[C@@H](c3ccc(C(C)(C)C)cc3)C(C(=O)O)=CC[C@H]2c2ccc(Cl)cc2)cc1 | 4 | 2 | -5 | -2 | -5 | 16*
CC(=O)N(C)C[C@@H]1Oc2ncc(-c3ccc(C)cc3)cc2C(=O)N([C@@H](C)CO)C[C@H]1C | -3 | 2 | -1 | 0 | -13 | -9
COc1ccc(OCc2cc(C(=O)N3CCSCC3)no2)c(Cl)c1 | -29* | -2 | -1 | 0 | -3 | 2
O=C(NC1CCS(=O)(=O)C1)c1cccc(Br)c1 (centres undefined) | 2 | 1 | -2 | / | 22 | 17*
O=C(N/N=C/c1ccc([N+](=O)[O-])o1)C(=O)Nc1ccc(C(=O)O)cc1 | 4 | 13 | -3 | 0 | 0 | 3
CN(C)c1ccc(C=Cc2nccc3ccccc23)cc1 | 93 | 4 | 2 | 1 | 88* | -1
CNC(=S)Nc1cc(S(=O)(=O)Nc2cc(Cl)ccc2Cl)ccc1N1CCCC1 | -27* | -2 | 0 | 1 | 1 | -4
CO[C@H]1CN(C)C(=O)c2cc(C#N)ccc2OC[C@@H]2O[C@@H](CC[C@H]2OC)CCN(C)C(=O)[C@H]1C | -1 | 1 | 4 | 0 | -4 | 0
Cc1noc(C)c1NC(=O)N(C)C[C@H]1Oc2ccc(NC(=O)c3ccncc3)cc2C(=O)N([C@H](C)CO)C[C@@H]1C | 5 | 4 | -3 | 365* | 27 | 9
SMILES | Ecoli rRNA inh | ERAP1 inh | MLL AF4-AF9 inh | E-sel inducer | S100A4 MyoIIA | SIRT5 inh
CCOC(=O)c1cccc(NC(=O)c2ccc3c(c2)OCO3)c1 | -6 | -2 | -1 | / | 3 | 19*
CC(C)(C)c1ccc(OCCC(=O)OCC(=O)NCc2ccccc2)cc1 | -34* | -3 | -2 | 0 | 1 | -3
C[C@H]1CN([C@@H](C)CO)C(=O)c2cccc(NC(=O)Nc3ccc(F)cc3)c2O[C@@H]1CN(C)Cc1ccc(C(=O)Nc2ccccc2N)cc1 | -3 | 0 | -17 | 8 | -13 | -4
C[C@H](CO)N1C[C@H](C)[C@H](CN(C)CC2CC2)Oc2c(NC(=O)c3ccc(-c4nccs4)cc3)cccc2C1=O | 2 | 0 | -4 | 0 | -9 | 0
CC(O)/C=C/c1cccc[n+]1C (centres undefined) | 27 | 107* | -6 | / | -1 | 1
CC1CCN(C(=O)c2[nH]cnc2C(=O)N[C@@H](C)C(=O)OCc2ccccc2)CC1 | 1 | / | -2 | 1 | 138* | /
O=C(CCCN1C(=O)/C(=C/c2ccco2)SC1=S)Nc1ccccc1C(=O)O | 6 | 12 | / | / | -13 | 27*
CCCCNC(=O)CCCCn1c(=S)[nH]c2c([nH]c3ccc(OC)cc32)c1=O | -6 | 1 | -2 | 0 | 0 | 5
CC(=O)c1cccc(NC(=O)c2ccc3ccccc3c2)c1 | -23 | 1 | 0 | 0 | 1 | -8
C[C@H](CO)N1C[C@H](C)[C@@H](CN(C)C(=O)C2CCCCC2)Oc2ncc(/C=C/c3ccccc3)cc2C1=O | -7 | -2 | 17 | 1 | 38 | 0
O=C1c2cccc3c2N(CCC3)C(=O)C1(F)c1ccccc1 (centres undefined) | -17* | 3 | 3 | 0 | -6 | 1
C[C@H](CO)N1C[C@H](C)[C@H](CN(C)Cc2ccccc2)Oc2c(NC(=O)Nc3cccc4ccccc34)cccc2C1=O | -2 | -4 | 6 | 0 | -3 | -2
C[C@@H]1CN([C@H](C)CO)C(=O)Cc2cc(NS(=O)(=O)c3ccc(F)cc3)ccc2O[C@H]1CN(C)Cc1ccc2c(c1)OCO2 | -2 | 8 | -15 | 0 | 4 | 7
Cc1nc2ccc(NC(=O)CS(=O)(=O)c3ccc(F)cc3)cc2s1 | -2 | 3 | -1 | 0 | 1 | -1
COc1ccc(S(=O)(=O)N(C)C[C@@H]2Oc3ccc(NS(=O)(=O)c4cccs4)cc3C(=O)N([C@@H](C)CO)C[C@H]2C)cc1 | -1 | -2 | -1 | 0 | -7 | -3

Bioassay records deposited in PubChem BioAssay by Broad Institute.
